In brackets after ≈: the same amount, converted by molar mass.
Tests used:
[1] = Selectivity index, ratio of CC50 for African green monkey Vero cells to MIC for Mycobacterium tuberculosis H37Rv; type: functional
[2] = test system: Mycobacterium tuberculosis; test: Antitubercular activity against Mycobacterium tuberculosis H37Rv assessed as growth inhibition after […] by agar microdilution method; type: functional
[3] = Cytotoxicity against African green monkey Vero cells after 24 hrs by MTS assay; type: cell-based; details: chlorocebus sabaeus
[4] = Mean residence time in Sprague-Dawley rat at 10 mg/kg, po; type: ADME, organism-based; design: dose 10 mg/kg, route oral; details: in vivo
How it was run: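 Male Sprague-Dawley rats were given a single oral dose of 10 mg/kg. Serum concentration-time profiles were followed, and pharmacokinetic parameters, including mean residence time and clearance, were derived from them.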

Escherichia coli = test: Antibacterial activity against Escherichia coli ATCC 9637 assessed as growth inhibition after 24 hrs by microbroth dilution method; type: functional; details: W
How it was run: (§1)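 Broth microdilution susceptibility testing following NCCLS guidelines (reference standard M27-A for yeasts), run against a panel of bacterial and fungal strains.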

Staphylococcus aureus = test: Antibacterial activity against Staphylococcus aureus ATCC 25923 assessed as growth inhibition after 24 hrs by microbroth dilution method; type: functional; details: ATCC 25923, 24 h; how it was run: as §1
Aspergillus fumigatus = test: Antifungal activity against Aspergillus fumigatus isolated from patient assessed as growth inhibition after 72 to 96 hrs by microbroth dilution method; type: functional; how it was run: as §1
Sporothrix schenckii = test: Antifungal activity against Sporothrix schenckii isolated from patient assessed as growth inhibition after 72 to 96 hrs by microbroth dilution method; type: functional; how it was run: as §1
Candida parapsilosis = test: Antifungal activity against Candida parapsilosis ATCC 22019 assessed as growth inhibition after 24 to 48 hrs by microbroth dilution method; type: functional; details: Lodderomyces parapsilosis; how it was run: as §1
Klebsiella pneumoniae = test: Antibacterial activity against Klebsiella pneumoniae ATCC 27736 assessed as growth inhibition after 24 hrs by microbroth dilution method; type: functional; details: ATCC 27736, 24 h; how it was run: as §1
Cryptococcus neoformans = test: Antifungal activity against Cryptococcus neoformans CDRI isolate assessed as growth inhibition after 24 to 48 hrs by microbroth dilution method; type: functional; how it was run: as §1
Candida albicans = test: Antifungal activity against Candida albicans isolated from patient assessed as growth inhibition after 24 to 48 hrs by microbroth dilution method; type: functional; how it was run: as §1
Pseudomonas aeruginosa = test: Antibacterial activity against Pseudomonas aeruginosa ATCC BAA427 assessed as growth inhibition after 24 hrs by microbroth dilution method; type: functional; details: ATCC BAA427, 24 h; how it was run: as §1
[5] = test system: Trichophyton mentagrophytes; test: Antifungal activity against Trichophyton mentagrophytes isolated from patient assessed as growth inhibition after 72 to 96 hrs by microbroth dilution method; type: functional; how it was run: as §1

## OC(c1ccc(OCc2ccc(OCCN3CCCCC3)cc2)cc1)C1CC1 (stereo not given)
[1]
  Selectivity Index: >10
[2]
  MIC: 3.12 µg/mL (≈ 8.18 µM)
[3]
  CC50 at 24 h: > 50 µg/mL

## ClCC/C=C/c1ccc(OCc2ccc(OCCN3CCCCC3)cc2)cc1
[2]
  MIC: 4.46 µg/mL (≈ 11.2 µM)

## C(=C\c1ccc(OCc2ccccc2)cc1)/CCn1cncn1
[2]
  MIC: > 25 µg/mL

## C(=C\c1ccc(OCc2ccccc2)cc1)/CCSc1nc2ccccc2s1
[4]
  MRT: 6.02 h

## C(=C\c1ccc(OCc2ccccc2)cc1)/CCSc1nc2ccccc2[nH]1
[2]
  MIC: > 25 µg/mL

## CCCCSc1nc2ccccc2n1CC/C=C/c1ccc(OCc2ccccc2)cc1
[2]
  MIC: > 12.5 µg/mL

## Clc1ccc(COc2ccc(/C=C/CCn3cnc4ccccc43)cc2)cc1
[2]
  MIC: 6.25 µg/mL (≈ 16.1 µM)

## Clc1ccc(COc2ccc(/C=C/CCn3nnc4ccccc43)cc2)cc1
[2]
  MIC: > 12.5 µg/mL

## Brc1ccc(COc2ccc(/C=C/CCn3cncn3)cc2)cc1
[2]
  MIC: 4.78 µg/mL (≈ 12.4 µM)

## Cc1cnn(CC/C=C/c2ccc(OCc3ccc(Br)cc3)cc2)c1
[4]
  MRT: 7.17 h

## O=[N+]([O-])c1cn(CC/C=C/c2ccc(OCc3ccc(F)cc3)cc2)cn1
[2]
  MIC: 50 µg/mL (≈ 136 µM)

## COc1ccc(COc2ccc(/C=C/CCSc3nc4ccccc4[nH]3)cc2)cc1
[2]
  MIC: > 12.5 µg/mL

## c1ccc2c(c1)ncn2C(c1ccc(OCc2ccc(OCCN3CCCCC3)cc2)cc1)C1CC1 (stereo not given)
[2]
  MIC: 12.5 µg/mL (≈ 26 µM)

## c1cc(OCCN2CCCCC2)ccc1COc1ccc(C(Nn2cnnc2)C2CC2)cc1 (stereo not given)
[2]
  MIC: 50 µg/mL (≈ 112 µM)

## c1ccc2sc(NC(c3ccc(OCc4ccc(OCCN5CCCCC5)cc4)cc3)C3CC3)nc2c1 (stereo not given)
[2]
  MIC: 12.5 µg/mL (≈ 24.3 µM)

## c1ccc2sc(SC(c3ccc(OCc4ccc(OCCN5CCCCC5)cc4)cc3)C3CC3)nc2c1 (stereo not given)
Escherichia coli
  MIC: > 50 µg/mL
[1]
  Selectivity Index: 32.2
Staphylococcus aureus
  MIC: 12.5 µg/mL (≈ 23.6 µM)
Aspergillus fumigatus
  MIC: 25 µg/mL (≈ 47.1 µM)
Sporothrix schenckii
  MIC: 12.5 µg/mL (≈ 23.6 µM)
Candida parapsilosis
  MIC: > 50 µg/mL
Klebsiella pneumoniae
  MIC: > 50 µg/mL
Cryptococcus neoformans
  MIC: 50 µg/mL (≈ 94.2 µM)
[2]
  MIC: 3.12 µg/mL (≈ 5.88 µM)
Candida albicans
  MIC: 6.25 µg/mL (≈ 11.8 µM)
[3]
  CC50 at 24 h: 100 µg/mL (≈ 188 µM)
Pseudomonas aeruginosa
  MIC: > 50 µg/mL
[5]
  MIC: 6.25 µg/mL (≈ 11.8 µM)

## c1ccc2[nH]c(SC(c3ccc(OCc4ccc(OCCN5CCCCC5)cc4)cc3)C3CC3)nc2c1 (stereo not given)
[2]
  MIC: > 50 µg/mL

## Fc1ccc2nc(NC(c3ccc(OCc4ccc(OCCN5CCCCC5)cc4)cc3)C3CC3)sc2c1 (stereo not given)
[1]
  Selectivity Index: 0.78
[2]
  MIC: 6.25 µg/mL (≈ 11.8 µM)
[3]
  CC50 at 24 h: 4.93 µg/mL (≈ 9.27 µM)

## c1ccc2oc(NC(c3ccc(OCc4ccc(OCCN5CCCCC5)cc4)cc3)C3CC3)nc2c1 (stereo not given)
Escherichia coli
  MIC: > 50 µg/mL
[1]
  Selectivity Index: 1.87
Staphylococcus aureus
  MIC: 25 µg/mL (≈ 50.2 µM)
Aspergillus fumigatus
  MIC: > 50 µg/mL
Sporothrix schenckii
  MIC: 25 µg/mL (≈ 50.2 µM)
Candida parapsilosis
  MIC: 50 µg/mL (≈ 100 µM)
Klebsiella pneumoniae
  MIC: > 50 µg/mL
Cryptococcus neoformans
  MIC: 50 µg/mL (≈ 100 µM)
[2]
  MIC: 6.25 µg/mL (≈ 12.6 µM)
Candida albicans
  MIC: 12.5 µg/mL (≈ 25.1 µM)
[3]
  CC50 at 24 h: 11.7 µg/mL (≈ 23.5 µM)
Pseudomonas aeruginosa
  MIC: > 50 µg/mL
[5]
  MIC: 12.5 µg/mL (≈ 25.1 µM)

## c1ccc(COc2ccc(C(C3CC3)n3cnc4ccccc43)cc2)cc1 (stereo not given)
[2]
  MIC: 12.5 µg/mL (≈ 35.3 µM)

## c1ccc(COc2ccc(C(C3CC3)n3ccnc3)cc2)cc1 (stereo not given)
[2]
  MIC: 12.5 µg/mL (≈ 41.1 µM)

## c1ccc(COc2ccc(C(C3CC3)n3cncn3)cc2)cc1 (stereo not given)
[2]
  MIC: > 12.5 µg/mL

## c1ccc(COc2ccc(C(Nn3cnnc3)C3CC3)cc2)cc1 (stereo not given)
[2]
  MIC: > 12.5 µg/mL

## c1ccc(COc2ccc(C(Nc3nc4ccccc4s3)C3CC3)cc2)cc1 (stereo not given)
[4]
  MRT: 7.9 h

## O=[N+]([O-])c1cnc(NC(c2ccc(OCc3ccccc3)cc2)C2CC2)s1 (stereo not given)
[2]
  MIC: > 25 µg/mL

## Cc1cnn(C(c2ccc(OCc3ccccc3Cl)cc2)C2CC2)c1 (stereo not given)
[2]
  MIC: 12.5 µg/mL (≈ 35.4 µM)

## Clc1ccc(COc2ccc(C(C3CC3)n3cncn3)cc2)cc1 (stereo not given)
[2]
  MIC: 12.5 µg/mL (≈ 36.8 µM)

## Brc1ccc(COc2ccc(C(C3CC3)n3cncn3)cc2)cc1 (stereo not given)
[2]
  MIC: 25 µg/mL (≈ 65.1 µM)

## Cc1cnn(C(c2ccc(OCc3ccc(Br)cc3)cc2)C2CC2)c1 (stereo not given)
[2]
  MIC: > 50 µg/mL

## O=[N+]([O-])c1cn(C(c2ccc(OCc3ccc(F)cc3)cc2)C2CC2)cn1 (stereo not given)
[2]
  MIC: 12.5 µg/mL (≈ 34 µM)

## COc1ccc(COc2ccc(C(C3CC3)n3cnc4ccccc43)cc2)cc1 (stereo not given)
[2]
  MIC: > 12.5 µg/mL

## COc1ccc(COc2ccc(C(C3CC3)n3ccnc3)cc2)cc1 (stereo not given)
Escherichia coli
  MIC: > 50 µg/mL
Staphylococcus aureus
  MIC: 25 µg/mL (≈ 74.8 µM)
Aspergillus fumigatus
  MIC: 6.25 µg/mL (≈ 18.7 µM)
Sporothrix schenckii
  MIC: 3.12 µg/mL (≈ 9.33 µM)
Candida parapsilosis
  MIC: 50 µg/mL (≈ 150 µM)
Klebsiella pneumoniae
  MIC: 25 µg/mL (≈ 74.8 µM)
Cryptococcus neoformans
  MIC: 50 µg/mL (≈ 150 µM)
[2]
  MIC: 12.5 µg/mL (≈ 37.4 µM)
Candida albicans
  MIC: 25 µg/mL (≈ 74.8 µM)
Pseudomonas aeruginosa
  MIC: 50 µg/mL (≈ 150 µM)
[5]
  MIC: 3.12 µg/mL (≈ 9.33 µM)

## C(=C\c1ccc(OCc2ccccc2)cc1)/CCn1cnc2ccccc21
[4]
  MRT: 3.22 h

## CC1(C)S[C@@H]2[C@H](NC(=O)[C@H](N)c3ccccc3)C(=O)N2[C@H]1C(=O)O [AMPICILLIN]
Escherichia coli
  MIC: 3.12 µg/mL (≈ 8.93 µM)
Staphylococcus aureus
  MIC: 0.04 µg/mL (≈ 0.114 µM)
Klebsiella pneumoniae
  MIC: 50 µg/mL (≈ 143 µM)
Pseudomonas aeruginosa
  MIC: > 50 µg/mL

## Clc1ccccc1C(c1ccccc1)(c1ccccc1)n1ccnc1 [CLOTRIMAZOLE]
Aspergillus fumigatus
  MIC: 8 µg/mL (≈ 23.2 µM)
Sporothrix schenckii
  MIC: 4 µg/mL (≈ 11.6 µM)
Candida parapsilosis
  MIC: 1 µg/mL (≈ 2.9 µM)
Cryptococcus neoformans
  MIC: 0.25 µg/mL (≈ 0.725 µM)
Candida albicans
  MIC: 0.25 µg/mL (≈ 0.725 µM)
[5]
  MIC: 2 µg/mL (≈ 5.8 µM)

## CC[C@@H](CO)NCCN[C@@H](CC)CO [ETHAMBUTOL]
[2]
  MIC: 2 µg/mL (≈ 9.79 µM)

## OC(Cn1cncn1)(Cn1cncn1)c1ccc(F)cc1F [FLUCONAZOLE]
Aspergillus fumigatus
  MIC: > 32 µg/mL
Sporothrix schenckii
  MIC: 4 µg/mL (≈ 13.1 µM)
Candida parapsilosis
  MIC: 0.5 µg/mL (≈ 1.63 µM)
Cryptococcus neoformans
  MIC: 2 µg/mL (≈ 6.53 µM)
[2]
  MIC: 2.83 µg/mL (≈ 9.22 µM)
Candida albicans
  MIC: 1 µg/mL (≈ 3.27 µM)
[5]
  MIC: 16 µg/mL (≈ 52.2 µM)

## NNC(=O)c1ccncc1 [ISONIAZID]
[2]
  MIC: 0.025 µg/mL (≈ 0.182 µM)

Source: ChEMBL document CHEMBL2440028, “Identification of 1-[4-Benzyloxyphenyl)-but-3-enyl]-1H-azoles as New Class of Antitubercular and Antimicrobial Agents” (ACS Med Chem Lett, 2013)
